High-throughput results deposited in PubChem by several laboratories.
Sampled rows, rich in hits. Any-hit rate of the full collection: about 1.5%.
TNF death inh: blocks TNF-alpha induced death of Jurkat FADD-/- cells; Jurkat FADD-/- TNF necroptosis rescue, ATP luminescence, 24 h; 0 = TNF only, 100 = no-TNF cells; activation (protection from cell death), % at 10 µM; actives 0.068% (n = 220,000);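 active = activation, meaning protection from cell death, of at least 50% relative to plate controls; inactive = activation below 50%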;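 note: necroptosis triggered by 40 ng/mL TNF-alpha added together with compound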
S1P4 ag: agonists of human S1P4 receptor; activation, % at 4.98 µM; S1P4-expressing cell line, agonist reporter assay; O95977; actives 0.35% (n = 220,000); in the data active = activation above about 11%
Target sequence (O95977 whole entry, looked up): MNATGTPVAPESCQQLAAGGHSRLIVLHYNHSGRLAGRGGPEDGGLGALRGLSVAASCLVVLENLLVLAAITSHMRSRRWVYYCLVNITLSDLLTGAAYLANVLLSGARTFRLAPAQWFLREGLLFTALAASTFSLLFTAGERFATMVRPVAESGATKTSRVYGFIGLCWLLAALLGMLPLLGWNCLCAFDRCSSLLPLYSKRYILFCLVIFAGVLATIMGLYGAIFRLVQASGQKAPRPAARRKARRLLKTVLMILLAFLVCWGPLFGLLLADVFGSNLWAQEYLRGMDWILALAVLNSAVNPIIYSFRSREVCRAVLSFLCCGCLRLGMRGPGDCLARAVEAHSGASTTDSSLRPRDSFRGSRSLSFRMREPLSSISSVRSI
TbHK1 inh: blocks Trypanosoma brucei hexokinase 1 activity; recombinant TbHK1, G6PDH-coupled NADH A340; inhibition, % at 10 µM; actives 0.11% (n = 220,000); AID 1430;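 active = inhibition of 50% or more in the single-dose primary screen; inactive = inhibition below 50%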
S1P4 antag: human S1P4 receptor antagonism | S1P4-expressing cells, antagonist mode, reporter read-out | inhibition, % at 4.98 µM | actives 0.26% (n = 220,000); in the data active = inhibition above about 29%
L929 necroptosis: blocks zVAD induced death of L929 cells. L929 zVAD necroptosis rescue, ATP luminescence, 24 h; with zVAD 60 µM. viability rescue, % at 10 µM. actives 0.38% (n = 220,000). AID 1377;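 active = activation, scaled between plate controls, above about 75%, limit read from the data; inactive = activation under that limit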
Dynein cargo inh: blocks dynein driven cargo transport along microtubules; 3617.4 mouse cells, GR-EGFP nuclear translocation imaging; test concentration mostly 20 µM; stimulated with dexamethasone, 1 µM; stronger effect = lower value; z-score, hits read low; actives 0.47% (n = 220,000);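 active = plate z-score of nuclear minus cytoplasmic receptor signal below a set negative limit, without overly bright fluorescence or cell loss, cut at about -3.5 in these data, passing the limit was not always enough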;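 note: z-score of nuclear minus cytoplasmic ring GR-EGFP intensity difference per well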
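Buffer or medium: tet-free, stripped-serum medium; reagent: dexamethasone at 1.0 µM final, 30 min; incubation: 48 h induction, 1 h compound, 30 min dex at 37 °C; measured by: formaldehyde fixation, Hoechst nuclear stain, 10x automated fluorescence imaging; read-out: nuclear-to-cytoplasmic GR-EGFP distribution per well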
G6PDH ctr: Leuconostoc glucose-6-phosphate dehydrogenase inhibition, counter-screen; shares compounds with TbHK1 inh; purified G6PDH, NADH absorbance, 1 h; inhibition, % at 10 µM; actives 7% (n = 210); AID 2516;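 active = at least 50% inhibition in the glucose-6-phosphate dehydrogenase coupled counterscreen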
TbHK1 rescreen: T. brucei hexokinase 1 inhibition, rescreen | actives 10% (n = 210) | recombinant TbHK1, G6PDH-coupled NADH A340 absorbance | inhibition, % at 10 µM | shares compounds with TbHK1 inh | AID 2560;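 active = inhibition of at least 50% in both of the two screening runs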
A number is an active result; n = inactive; x = no result shown.

SMILES | TNF death inh | S1P4 ag | TbHK1 inh | S1P4 antag | L929 necroptosis | Dynein cargo inh | G6PDH ctr | TbHK1 rescreen
CC1(C)CC(=O)C2=C(C1)NC(=O)NC2c1ccccc1 (configuration not stated) | n | n | n | n | n | n | x | x
COc1ccc(CCN(C)C2CC(=O)N(c3ccccc3)C2=O)cc1OC (configuration not stated) | n | n | n | n | n | n | x | x
CCNC(=O)NC(=O)CSc1ccc(NC(C)=O)cc1 | n | n | 74 | n | n | n | n | n
CCOC(=O)c1cn(CC)c2cc(N3CCCCC3)c(F)cc2c1=O | n | n | n | n | n | n | x | x
O=C(CCc1nc2ccccc2[nH]1)Nc1ccccc1F | n | n | n | n | n | n | x | x
COc1cc(OC)cc(C(=O)NC2CCN(CC(=O)Nc3cccc4ccccc34)CC2)c1 | n | n | 53 | n | n | n | n | n
Cc1n[nH]c(=O)nc1NC(C)c1ccccc1 (configuration not stated) | n | n | 51 | n | n | n | n | n
CN(C)S(=O)(=O)c1cccc(NC(=S)NN=C(Cc2ccccc2)Cc2ccccc2)c1 | n | n | 51 | n | n | n | n | n
O=C1CCN(C(=O)c2cccs2)c2ccccc21 | n | n | n | n | n | n | x | x
Cc1ccc(C(=O)NNC(=O)c2ccc3ncccc3c2)cc1 | n | n | n | n | n | n | x | x
Cc1cc(C)c(Nc2cc(S(=O)(=O)O)c(N)c3c2C(=O)c2ccccc2C3=O)c(C)c1 | n | n | n | n | n | n | x | x
CC(C)N(C(=O)c1ccc(C(=O)Nc2ccc([N+](=O)[O-])cc2)cc1)C(C)C | n | n | 56 | n | n | n | n | n
O=C1CSC(c2ccccn2)N1c1ccccc1 (configuration not stated) | n | n | 61 | n | n | n | n | n
Fc1cccc(NC(=S)NCc2ccccn2)c1 | n | n | 52 | n | n | n | n | n
Cc1ccccc1C(=O)/C(C#N)=N/Nc1c(C)n(C)n(-c2ccccc2)c1=O | n | n | 53 | n | n | n | n | n
Cc1c(Cl)c(=O)n2c(=O)c(Cl)c(C)n12 | n | n | n | n | n | n | x | x
Cc1cc(C)c(NC(=O)COC(=O)CCc2ccc(S(=O)(=O)N3CCCCC3)cc2)c(C)c1 | n | n | n | n | n | n | x | x
Cc1nc(S(=O)(=O)N2CCOCC2)c(C#N)c(C)c1Cl | n | n | 55 | n | n | n | n | n
CCN1CC(CN(C)Cc2cn(-c3ccc(C)cc3)nc2-c2cccc(C)c2)CC1=O (configuration not stated) | n | n | n | n | n | n | x | x
O=C(NC1CC2CCCC(C1)N2C(=O)NC1CCCCC1)c1ccc(F)cc1 (configuration not stated) | n | n | 65 | n | n | n | n | n
O=C(O)C(Cc1c[nH]c2ccccc12)N1CCS(=O)(=O)CC1 (configuration not stated) | n | n | n | n | n | n | x | x
O=C(O)c1ccccc1N/N=C\c1ccnc2ccccc12 | n | n | n | n | n | n | x | x
O=C(Cc1ccc([N+](=O)[O-])cc1)N1N=C(c2ccncc2)CC1(O)C(F)(F)F (configuration not stated) | n | n | n | n | n | n | x | x
NC(Cc1cccc2nsnc12)C(=O)O (configuration not stated) | n | n | 58 | n | n | n | n | n
Cc1cc(-c2n[nH]c(=S)n2/N=C/c2cccc(O)c2)n[nH]1 | n | n | n | n | n | n | x | x
N#C/C(=C\c1cccc(NC(=O)c2ccccc2Cl)c1)C(=O)NCCc1ccccc1 | n | n | n | n | n | n | x | x
Cc1ccc2nc(Cl)c(/C=N/Nc3nc(C)cc(C)n3)c(=O)n2c1 | n | n | n | n | n | n | x | x
COCCNC(=O)c1ccc2snnc2c1 | n | n | n | n | n | n | x | x
O=C(O)C(Cc1ccccc1)N1C(=O)/C(=C/C=C/c2ccco2)SC1=S (configuration not stated) | n | n | 51 | n | n | n | n | n
